# Key:
# [1] = test system: FK-506 binding protein family members (FKBP) 1A, 2, 3,4, and 5; assay: Arrayed affinity-selection/mass spectrometry binding assay, control compound; set-up: species or system human; conditions: control for the binder selection pipeline; FKBP1A highest signal
# NSCLC cell line panel = assay: Cell viability dose response in NSCLC cell line panel; assay type: cell-based, human
# Procedure, shortened: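 Viability read after 72 hrs of exposure to test compound at 5 µM, either alone or with HET-0016 at 100 nM. DMSO-treated cells serve as control.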
# [2] = no reference given; cited from earlier work
# ABCG2 = biological target: T1, ABCG2 (Homo sapiens, UniProt Q9UNQ0); assay: siRNA depletion of ABCG2 followed by THZ1 treatment; assay type: cell-based; conditions: ABCG2 depletion sensitized resistant cells; H157 cells, THZ1 50nM, 72 hrs
# T1 sequence (Q9UNQ0 1-655): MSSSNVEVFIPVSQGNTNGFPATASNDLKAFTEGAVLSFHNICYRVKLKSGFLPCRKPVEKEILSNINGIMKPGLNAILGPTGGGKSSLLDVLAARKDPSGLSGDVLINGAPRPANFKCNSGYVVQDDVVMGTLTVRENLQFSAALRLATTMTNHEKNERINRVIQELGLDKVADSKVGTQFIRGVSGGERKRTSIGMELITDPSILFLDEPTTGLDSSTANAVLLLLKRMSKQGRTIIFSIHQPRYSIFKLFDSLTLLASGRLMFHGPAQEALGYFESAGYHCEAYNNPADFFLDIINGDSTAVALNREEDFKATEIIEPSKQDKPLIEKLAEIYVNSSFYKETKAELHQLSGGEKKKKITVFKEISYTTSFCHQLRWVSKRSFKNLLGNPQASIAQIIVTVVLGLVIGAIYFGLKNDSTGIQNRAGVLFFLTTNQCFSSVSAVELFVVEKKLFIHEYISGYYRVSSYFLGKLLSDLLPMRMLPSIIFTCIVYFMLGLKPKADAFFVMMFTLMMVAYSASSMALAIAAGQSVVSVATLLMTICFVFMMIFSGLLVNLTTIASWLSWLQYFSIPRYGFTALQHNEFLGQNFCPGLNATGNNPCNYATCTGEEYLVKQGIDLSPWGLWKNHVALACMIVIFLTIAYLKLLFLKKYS
structure (smiles),measurement,setting,value
C=CC[C@@H]1/C=C(\C)C[C@H](C)C[C@H](OC)[C@H]2O[C@@](O)(C(=O)C(=O)N3CCCC[C@H]3C(=O)O[C@H](/C(C)=C/[C@@H]3CC[C@@H](O)[C@H](OC)C3)[C@H](C)[C@@H](O)CC1=O)[C@H](C)C[C@@H]2OC [FK-506],LC/MS binding signal,[1],strongest signal
CCCCc1ccc(N=CNO)c(C)c1 [HET0016],effect on SW001286 toxicity,"NSCLC cell line panel; SW001286 5µM plus HET-0016 100nM, 72 hrs, two sensitive cell lines",rescued
CC(C)Oc1ccc(C(=O)N[C@H](CNC(=O)CN(C)C)Cc2ccc(-c3cn4cccc([C@H](C)O)c4n3)cc2)cc1Cl [SW208097],pharmacokinetics in humans,[2],dose proportional pharmacokinetics
same,sensitivity (ED50),NSCLC cell line panel; cell lines with co-occuring mutations in TP53 and KEAP1,low nanomolar
CN(C)C/C=C/C(=O)Nc1ccc(C(=O)Nc2cccc(Nc3ncc(Cl)c(-c4c[nH]c5ccccc45)n3)c2)cc1 [THZ1],efflux transporter substrate status,ABCG2,ABCG2 substrate

# — PMC5935540 (Cell, 2018)
